According to ChEMBL document CHEMBL4229460, “Design and biological evaluation of novel hybrids of 1, 5-diarylpyrazole and Chrysin for selective COX-2 inhibition” (Bioorg Med Chem, 2018):

Legend:
[1] = system: HeLa; test: Induction of apoptosis in human HeLa cells assessed as live cells at 2.5 uM after 24 hrs by Annexin-V-FITC/propidium iodide staining based flow cytometry (reference value: 94.6%); assay type: functional
Procedure, shortened: (§1)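 HeLa seeded at 2 × 10⁵ cells/well. Dose series was 0, 1.25, 2.5, 5 and 10 μM for 24 h; time course was 5 μM for 12, 24, 36 or 48 h. Trypsinized and washed in ice-cold PBS, then stained in binding buffer with Annexin V-FITC and PI for 10 min in the dark. Flow cytometry scored early (Annexin⁺/PI⁻) and late (Annexin⁺/PI⁺) apoptotic cells.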

[2] = system: HeLa; test: Induction of apoptosis in human HeLa cells assessed as live cells at 1.25 uM after 24 hrs by Annexin-V-FITC/propidium iodide staining based flow cytometry (reference value: 94.6%); assay type: functional; procedure, shortened: as §1
[3] = system: HeLa; test: Antiproliferative activity against human HeLa cells after 48 hrs by MTT assay; assay type: functional, cell-based
[4] = system: HeLa; test: Induction of apoptosis in human HeLa cells assessed as live cells at 5 uM after 24 hrs by Annexin-V-FITC/propidium iodide staining based flow cytometry (reference value: 94.6 to 95.1%); assay type: functional; procedure, shortened: as §1
[5] = system: HeLa; test: Cell cycle arrest in human HeLa cells assessed as accumulation at G1 phase after 24 hrs by propidium iodide staining based flow cytometry; assay type: functional
[6] = system: HeLa; test: Induction of apoptosis in human HeLa cells assessed as early apoptotic cells at 5 uM after 48 hrs by Annexin-V-FITC/propidium iodide staining based flow cytometry (reference value: 1.24%); assay type: functional; procedure, shortened: as §1
[7] = system: HeLa; test: Cell cycle arrest in human HeLa cells assessed as accumulation at S phase at 5 uM after 24 hrs by propidium iodide staining based flow cytometry (reference value: 18.16%); assay type: functional
[8] = system: HeLa; test: Disruption of mitochondrial membrane potential in human HeLa cells assessed as intact mitochondrial membrane at 10 uM after 12 hrs by JC1 staining based flow cytometry (reference value: 99.2%); assay type: functional
[9] = system: HEK-293T; test: Cytotoxicity against human 293T cells after 48 hrs by MTT assay; assay type: cell-based
[10] = system: HeLa; test: Induction of apoptosis in human HeLa cells assessed as early apoptotic cells at 2.5 uM after 24 hrs by Annexin-V-FITC/propidium iodide staining based flow cytometry (reference value: 2.98%); assay type: functional; procedure, shortened: as §1
[11] = system: HeLa; test: Disruption of mitochondrial membrane potential in human HeLa cells assessed as intact mitochondrial membrane at 1.25 uM after 12 hrs by JC1 staining based flow cytometry (reference value: 99.2%); assay type: functional
[12] = system: HeLa; test: Induction of apoptosis in human HeLa cells assessed as live cells at 5 uM after 12 hrs by Annexin-V-FITC/propidium iodide staining based flow cytometry (reference value: 95.1%); assay type: functional; procedure, shortened: as §1
[13] = system: HeLa; test: Disruption of mitochondrial membrane potential in human HeLa cells assessed as intact mitochondrial membrane at 5 uM after 12 hrs by JC1 staining based flow cytometry (reference value: 99.2%); assay type: functional
[14] = system: HeLa; test: Induction of apoptosis in human HeLa cells assessed as late apoptotic cells at 5 uM after 12 hrs by Annexin-V-FITC/propidium iodide staining based flow cytometry (reference value: 2.57%); assay type: functional; procedure, shortened: as §1
[15] = system: HeLa; test: Cell cycle arrest in human HeLa cells assessed as accumulation at G1 phase at 2.5 uM after 24 hrs by propidium iodide staining based flow cytometry (reference value: 55.51%); assay type: functional
[16] = system: HeLa; test: Induction of apoptosis in human HeLa cells assessed as late apoptotic cells at 2.5 uM after 24 hrs by Annexin-V-FITC/propidium iodide staining based flow cytometry (reference value: 1.72%); assay type: functional; procedure, shortened: as §1
[17] = system: HeLa; test: Induction of apoptosis in human HeLa cells assessed as early apoptotic cells at 1.25 uM after 24 hrs by Annexin-V-FITC/propidium iodide staining based flow cytometry (reference value: 2.98%); assay type: functional; procedure, shortened: as §1
[18] = system: HeLa; test: Induction of apoptosis in human HeLa cells assessed as live cells at 5 uM after 36 hrs by Annexin-V-FITC/propidium iodide staining based flow cytometry (reference value: 95.1%); assay type: functional; procedure, shortened: as §1
[19] = system: HeLa; test: Cell cycle arrest in human HeLa cells assessed as accumulation at G2/M phase at 5 uM after 24 hrs by propidium iodide staining based flow cytometry (reference value: 21.45%); assay type: functional
[20] = system: HeLa; test: Disruption of mitochondrial membrane potential in human HeLa cells assessed as collapse of the mitochondrial membrane potential at 2.5 uM after 12 hrs by JC1 staining based flow cytometry (reference value: 0.768%); assay type: functional
[21] = system: HeLa; test: Induction of apoptosis in human HeLa cells assessed as necrotic cells at 5 uM after 36 hrs by Annexin-V-FITC/propidium iodide staining based flow cytometry (reference value: 1.12%); assay type: functional
Procedure, shortened: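 HeLa cells in DMEM with 10% FBS, penicillin/streptomycin, 37 °C, 5% CO₂; seeded 2 × 10⁵ cells/well in six-well plates, treated at 0, 1.25, 2.5, 5 and 10 μM for 24 h, or at 5 μM for 12, 24, 36 or 48 h. Cells trypsinized, washed in ice-cold PBS, stained in binding buffer with Annexin V-FITC and PI for 10 min in the dark, then analyzed by flow cytometry.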

[22] = system: HeLa; test: Induction of apoptosis in human HeLa cells assessed as early apoptotic cells at 5 uM after 36 hrs by Annexin-V-FITC/propidium iodide staining based flow cytometry (reference value: 1.24%); assay type: functional; procedure, shortened: as §1
[23] = system: HeLa; test: Disruption of mitochondrial membrane potential in human HeLa cells after 12 hrs by JC1 staining based flow cytometry; assay type: functional, cell-based
[24] = system: HeLa; test: Induction of apoptosis in human HeLa cells assessed as early apoptotic cells at 5 uM after 24 hrs by Annexin-V-FITC/propidium iodide staining based flow cytometry (reference value: 1.24 to 2.98%); assay type: functional; procedure, shortened: as §1
[25] = system: HeLa; test: Cell cycle arrest in human HeLa cells assessed as accumulation at S phase at 1.25 uM after 24 hrs by propidium iodide staining based flow cytometry (reference value: 18.16%); assay type: functional
[26] = system: HeLa; test: Induction of apoptosis in human HeLa cells assessed as necrotic cells at 2.5 uM after 24 hrs by Annexin-V-FITC/propidium iodide staining based flow cytometry (reference value: 0.242%); assay type: functional; procedure, shortened: as §1
[27] = system: HeLa; test: Cell cycle arrest in human HeLa cells assessed as accumulation at S phase at 2.5 uM after 24 hrs by propidium iodide staining based flow cytometry (reference value: 18.16%); assay type: functional
[28] = system: HeLa; test: Induction of apoptosis in human HeLa cells assessed as late apoptotic cells at 1.25 uM after 24 hrs by Annexin-V-FITC/propidium iodide staining based flow cytometry (reference value: 1.72%); assay type: functional; procedure, shortened: as §1
[29] = system: HeLa; test: Disruption of mitochondrial membrane potential in human HeLa cells assessed as collapse of the mitochondrial membrane potential at 5 uM after 12 hrs by JC1 staining based flow cytometry (reference value: 0.768%); assay type: functional
[30] = system: B16-F10; test: Antiproliferative activity against mouse B16F10 cells after 48 hrs by MTT assay; assay type: functional, cell-based; conditions: B16-F10, 48 h
Procedure, shortened: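 Cells kept in DMEM with 10% FBS, penicillin/streptomycin, 37 °C, 5% CO₂. Seeded at 5 × 10⁴ cells/well and allowed to adhere 12 h. Exposed to 0, 0.1, 1, 10 and 100 μM (final) for 48 h. Viability read by MTT reduction at OD 570 nm with 630 nm reference. IC50 reported as mean ± SD of three independent experiments.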

- IC50 [3]: 1.12 µM
- IC50 [30]: 10.4 µM
SMILES: COc1ccc(-c2cc(COC(=O)COc3cc(O)c4c(=O)cc(-c5ccccc5)oc4c3)nn2-c2ccc(C)cc2)cc1
- Activity [1]: 74.5%
- Activity [2]: 83.2%
- Activity [4]: 43.7 - 57.3%
- Activity [5]: Dose-dependent effect
- Activity [6]: 73.2%
- Activity [7]: 15.67%
- Activity [8]: 86.5%
- IC50 [9]: 194 µM
- Activity [10]: 16.6%
- Activity [11]: 96.5%
- Activity [12]: 67.7%
- Activity [13]: 90.5%
- Activity [14]: 7.07%
- Activity [15]: 67.88%
- Activity [16]: 8.28%
- Activity [17]: 12.6%
- Activity [18]: 48.7%
- Activity [19]: 8.16%
- Activity [20]: 5.61%
- Activity [21]: 2.08%
- Activity [22]: 40.4%
- Activity [23]: Dose-dependent effect
- Activity [24]: 31.6 - 34.7%
- Activity [25]: 17.96%
- Activity [26]: 0.332%
- Activity [27]: 18.61%
- Activity [28]: 5.16%
- Activity [29]: 9.32%
